From PubChem
iPSC survival up – enhancers of human iPSC single-cell survival; survival enhancement, % at 20 µM; hiPSC single-cell survival, ATPlite luminescence; 100% = ROCK inhibitor wells, 0% = DMSO; 360,000 compounds, 0.044% hits; AID 602274; in the data active = survival enhancement above about 18%;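 note: cells exposed to compounds for 16 hours before the ATP read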
SKN-1 inh – C. elegans SKN-1 inhibition. C. elegans VP596 Pgst-4::GFP/RFP ratio, acrylamide-induced, 24 h. inhibition, % at 21.8 µM. 360,000 compounds, 0.49% hits;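 active = interference check ratio from 0.5 to 1.5 plus GFP to RFP signal ratio inhibition reaching or exceeding a fixed threshold, cut at about 30% in these data, passing the limit was not always enough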
DAGLB inh – diacylglycerol lipase beta (human) inhibition; Q8NCG7; HEK293T DAGLB membrane lysate, EnzChek fluorogenic substrate; inhibition, % at 5.17 µM; 340,000 compounds, 0.059% hits; in the data active = inhibition above about 34%;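 note: 0% = enzyme with vehicle and 100% = wells lacking enzyme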
Target sequence (Q8NCG7 whole entry, looked up): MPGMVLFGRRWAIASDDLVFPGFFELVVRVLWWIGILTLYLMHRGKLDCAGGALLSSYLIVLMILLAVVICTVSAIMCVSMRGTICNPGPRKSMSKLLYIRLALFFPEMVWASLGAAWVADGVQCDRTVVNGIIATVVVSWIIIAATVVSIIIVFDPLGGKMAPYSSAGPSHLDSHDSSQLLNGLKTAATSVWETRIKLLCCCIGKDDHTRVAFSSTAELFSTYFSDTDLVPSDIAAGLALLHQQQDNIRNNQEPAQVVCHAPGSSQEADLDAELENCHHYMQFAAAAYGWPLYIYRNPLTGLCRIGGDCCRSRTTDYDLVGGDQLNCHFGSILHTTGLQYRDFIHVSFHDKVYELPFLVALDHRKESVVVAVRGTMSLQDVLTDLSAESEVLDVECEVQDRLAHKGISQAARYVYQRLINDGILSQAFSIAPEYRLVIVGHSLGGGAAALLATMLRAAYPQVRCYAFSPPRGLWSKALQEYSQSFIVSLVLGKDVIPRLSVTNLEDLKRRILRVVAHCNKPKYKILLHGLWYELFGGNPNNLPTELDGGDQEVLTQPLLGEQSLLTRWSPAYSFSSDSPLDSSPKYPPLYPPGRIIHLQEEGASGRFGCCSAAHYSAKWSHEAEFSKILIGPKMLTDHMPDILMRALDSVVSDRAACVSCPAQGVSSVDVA
FAS TE block – blocks the thioesterase domain of human fatty acid synthase; 360,000 compounds, 0.67% hits; recombinant FAS-TE, OMFH fluorogenic substrate, fluorescence endpoint; P49327; inhibition, % at 15 µM;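 active = compounds whose normalised, plate-corrected inhibition of enzyme fluorescence in the single-dose primary screen is 50% or more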;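 note: 0% = DMSO with enzyme and 100% = substrate without enzyme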
MT1-MMP act inh – blocks activation of human MT1-MMP; GFP/RFP ratio change, % at 20 µM; 360,000 compounds, 0.061% hits; AID 651647; HT1080 RFP-PRO-GFP cells, GFP/RFP ratio fluorescence, overnight; percent of plate control window, DMSO zero; P50281;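 active = GFP/RFP ratio change of at least 30% with cell ATP level not reduced by more than half and red fluorescence within 50% of control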
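Assay system: RFP-PRO-GFP reporter HT1080 cells; read-out basis: GFP/RFP fluorescence ratio; benchmarks: DMSO wells and RFP-L50D-GFP cells; doses: 20 µM single dose, 1% DMSO; schedule: overnight cell settling, then overnight compound exposure, 37 °C, 5% CO2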
FAS-TE inh conf – FAS thioesterase (human) inhibition, confirmation | shares compounds with FAS TE block | recombinant FAS-TE, OMFH fluorogenic substrate, fluorescence | inhibition, % at 15 µM | 2,300 compounds, 45% hits | AID 624325;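 active = compounds inhibiting the enzyme by at least 50% at 15 µM in any one of the replicates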;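 note: 0% = enzyme with DMSO only and 100% = wells lacking enzyme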
Active calls of the source: *; . = not tested or not shown. Compounds with a hit are over-represented: about 1.3% of the library has one in this group of screens.

SMILES	iPSC survival up	SKN-1 inh	DAGLB inh	FAS TE block	MT1-MMP act inh	FAS-TE inh conf
CCCS(=O)(=O)NC(=O)C1(C)CCCN(C(=O)COc2ccccc2)C1 (centres undefined)	3.9	17.7	.	-1.0	16.8	.
COc1ccc(Cn2cc(CN3CC(N4CC=CC4)CS3(=O)=O)nn2)cc1 (centres undefined)	-0.1	-5.3	.	-9.3	2.2	.
Cc1ccc(S(=O)(=O)N2C3CC(c4ccccc4)N(S(=O)(=O)c4cccc(Cl)c4)CC3C(=O)C[C@H]2c2ccccc2)cc1 (some centres undefined)	.	-0.9	.	.	-9.1	.
O=C(COc1ccc([N+](=O)[O-])cc1)N/N=C/c1cc([N+](=O)[O-])ccc1N1CCOCC1	-0.8	-0.7	13.5	19.0	4.7	.
OC[C@@H]1CN(CCN2CCOCC2)C[C@H](n2cnc3c(Nc4ccccc4)ncnc32)O1	-3.0	2.8	.	-8.9	-0.5	.
O=C(NN=Cc1ccccc1O)c1cccc([N+](=O)[O-])c1	-1.5	-9.4	5.3	61.2*	4.5	3.7
COc1ccc(-c2nnc(-c3cc4c(ccc5ccccc54)oc3=O)o2)cc1	2.1	10.2	-2.4	1.5	3.6	.
CCCCCC1CC(CC(=O)Nc2ccc([N+](=O)[O-])cc2)C(=O)O1 (centres undefined)	1.0	13.7	-3.6	53.6*	4.0	57.0*
COC(=O)[C@]12CCCCC=C1N(Cc1ccc(Cl)cc1Cl)C(=O)[C@H](CC(=O)N1CCOCC1)C2	-1.3	-4.3	.	4.5	-2.1	.
O=C(CNC(=O)c1ccc2c(c1)OCO2)N/N=C/c1cccc([N+](=O)[O-])c1	-0.2	-1.9	-0.5	55.0*	-1.8	30.0
CC1(C)CC(=O)C=C(c2ccc(-c3cnn(Cc4ccccc4)c3)cc2)C1=O	-3.6	-2.7	1.4	59.8*	-0.4	70.7*
Cc1c([N+](=O)[O-])cc(S(=O)(=O)Nc2ccc(-c3ccc(N4CCCC4)nn3)cc2)cc1[N+](=O)[O-]	-0.5	-5.5	16.1	87.1*	1.1	90.2*
C[C@@H]1CN([C@H](C)CO)S(=O)(=O)c2ccc(Br)cc2O[C@H]1CN(C)S(C)(=O)=O	1.2	4.2	-4.7	-9.7	-2.0	.
O=C(OCc1ccc([N+](=O)[O-])cc1)C1CCN(S(=O)(=O)c2ccccc2)CC1	-2.0	11.8	0.1	60.3*	-4.8	60.4*
O=S(=O)(c1ccc(F)cc1)N1CCCC(c2nc(-c3ccc(F)cc3)no2)C1 (centres undefined)	1.2	-11.1	-9.5	58.3*	2.4	23.4
Cc1ccc2nc(SCC(=O)Nc3ccc(F)c([N+](=O)[O-])c3)[nH]c2c1	-2.1	1.1	-0.3	62.1*	4.4	68.4*
CN(C)/N=C/C=C1\CCC/C(=C/c2cccs2)C1=O	-0.5	17.6	5.8	2.6	-0.4	.
CC(C)OC(=O)/C(C#N)=C/c1ccc(-c2ccc(SC(F)F)cc2)o1	0.7	-0.1	-0.5	61.4*	-6.7	9.4
N#CN1C2CCC1CC(O)(c1ccccc1)C2 (centres undefined)	1.4	2.3	.	-0.8	-0.5	.
Cc1ccc(C)c(S(=O)(=O)ON2C(=O)c3ccccc3C2=O)c1	-4.2	-5.2	-0.6	82.7*	6.0	87.7*
Cc1ccc(NC(=O)Cn2nc(-c3ccco3)ccc2=O)cc1Cl	0.5	-7.5	0.3	50.3*	-0.5	33.4
COc1ccc(C2=NN(C(=O)c3ccccc3)C(c3cccc([N+](=O)[O-])c3)C2)cc1 (centres undefined)	-0.3	3.9	-6.1	75.1*	-0.1	12.7
O=[N+]([O-])c1nccn1CC(O)CO (centres undefined)	1.7	11.9	.	-3.4	5.5	.
O=C([C@H]1O[C@@H](n2ccc(=O)[nH]c2=O)[C@H](O)[C@@H]1O)N1CCN(c2ccc(Cl)cn2)CC1	0.1	4.9	.	-4.7	2.5	.
Cc1cc(Cl)ccc1NC(=O)CCC(=O)N/N=C/c1cc([N+](=O)[O-])ccc1O	-0.3	-5.8	6.3	55.3*	3.0	70.4*
